Laboratory results as given in ChEMBL document CHEMBL3352276, “Design, synthesis and in vitro antitumor activity of novel N-substituted-4-phenyl/benzylphthalazin-1-ones” (Eur J Med Chem, 2015).
Active and inactive are the calls of the source. The calls are words filed in the database; no cut-off is given here.

Columns and labels:
HepG2 [1] = assay: Antiproliferative activity against human HepG2 cells after 72 hrs by SRB assay; assay type: functional, cell-based; conditions: HepG2, 72 h
HT-29 [2] = assay: Antiproliferative activity against human HT-29 cells after 72 hrs by SRB assay; assay type: functional, cell-based; conditions: HT-29, 72 h
Procedure, shortened: (§1)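 SRB assay. HT-29 grown in DMEM; HepG2 and MCF-7 grown in RPMI-1640, all with 10% heat-inactivated FBS at 37 °C under 5% CO2. Cells seeded at 1000–2000/well, left 24 h, then exposed to a range of concentrations for 72 h. Fixed with 10% TCA for 1 h at 4 °C, stained with 0.4% SRB, OD read at 564 nm. IC50 taken from a Boltzmann sigmoidal nonlinear fit. Mean ± S.D. of three separate experiments.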

MCF7 = assay: Antiproliferative activity against human MCF7 cells after 72 hrs by SRB assay; assay type: functional, cell-based; conditions: MCF7, 72 h; procedure, shortened: as §1
HepG2 [3] = assay: Ratio of doxorubicin IC50 to compound IC50 for human HepG2 cells; assay type: functional
Procedure, shortened: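 SRB growth assay: HepG2 in RPMI-1640 + 10% heat-inactivated FBS, seeded 1000–2000 cells/well, dosed after 24 h with graded concentrations alongside doxorubicin for 72 h; TCA-fixed, SRB-stained, OD 564 nm. IC50 fitted as Boltzmann sigmoidal curve vs untreated controls, three separate experiments; ratio = doxorubicin IC50 / compound IC50 from the same assay.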

HepG2 [4] = assay: Cell cycle arrest in human HepG2 cells assessed as accumulation at preG1 phase at IC50 for 24 hrs by propidium iodide staining-based FACS analysis relative to untreated control; assay type: functional
Procedure, shortened: (§2)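 HepG2 cells exposed 24 h at each compound's preset concentration. Then washed in ice-cold PBS, fixed in ice-cold 70% ethanol, treated with 0.1 mg/ml RNase and stained with PI. DNA content read by flow cytometry, and phase distribution compared with untreated control. Triplicate experiments.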

HepG2 [5] = assay: Cell cycle arrest in human HepG2 cells assessed as reduction in G0/G1 phase at IC50 for 24 hrs by propidium iodide staining-based FACS analysis relative to untreated control; assay type: functional; parameters: Activity: scale not given: the % may be the effect or the level left; procedure, shortened: as §2
HepG2 [6] = assay: Cell cycle arrest in human HepG2 cells assessed as reduction in S phase at IC50 for 24 hrs by propidium iodide staining-based FACS analysis relative to untreated control; assay type: functional; procedure, shortened: as §2
HepG2 [7] = assay: Induction of apoptosis in human HepG2 cells assessed as apoptotic cells after 24 hrs by annexin-V/FITC-propidium iodide staining-based FACS analysis relative to untreated control; assay type: functional
Procedure, shortened: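 HepG2 cells treated for 24 h, harvested and washed in PBS. 10^5 cells stained with annexin V-FITC and PI from a detection kit. Flow cytometry used unstained cells for voltage and compensation. Early plus late apoptotic quadrants (LR+UR) compared with control. Triplicate experiments.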

HepG2 [8] = assay: Induction of apoptosis in human HepG2 cells assessed as down regulation of Bcl2 expression at IC50 by sandwich ELISA relative to untreated control; assay type: functional
HepG2 [9] = assay: Induction of apoptosis in human HepG2 cells assessed as upregulation of Bax expression at IC50 by sandwich ELISA relative to untreated control; assay type: functional
HepG2 [10] = assay: Induction of apoptosis in human HepG2 cells assessed as increase in caspase-3 expression at IC50 by sandwich ELISA relative to untreated control; assay type: functional
HT-29 [11] = assay: Ratio of doxorubicin IC50 to compound IC50 for human HT-29 cells; assay type: functional
HepG2 [12] = assay: Cell cycle arrest in human HepG2 cells assessed as increase in S phase at IC50 for 24 hrs by propidium iodide staining-based FACS analysis relative to untreated control
HT-29 [13] = assay: Induction of apoptosis in human HT-29 cells assessed as increase in caspase-3 expression at IC50 by sandwich ELISA relative to untreated control; assay type: functional

| SMILES | IC50 (HepG2 [1]) | IC50 (HT-29 [2]) | IC50 (MCF7) | other results |
| --- | --- | --- | --- | --- |
| O=C(Cn1nc(Cc2ccccc2)c2ccccc2c1=O)Nc1cccc(Cl)c1 | 14.3 µM | 3.68 µM | 10.8 µM | Ratio IC50 (HT-29 [11]): 2 |
| O=C(Cn1nc(Cc2ccccc2)c2ccccc2c1=O)Nc1cccc(C(F)(F)F)c1 | 3.52 µM | 61 µM | 3.85 µM | Ratio (HepG2 [4]): 9.4; Activity (HepG2 [5]): 32.3%; Ratio (HepG2 [7]): 2.7; Activity (HepG2 [8]): 22%; Activity (HepG2 [9]): 39.9%; Ratio (HepG2 [10]): 2.8; Activity (HepG2 [12]): 27.7% |
| COc1cccc2c1C(=O)c1c(O)c3c(c(O)c1C2=O)C[C@@](O)(C(=O)CO)C[C@@H]3O[C@H]1C[C@H](N)[C@H](O)[C@H](C)O1 [DOXORUBICIN] | 3.45 µM | 7.7 µM | – | – |
| O=C(Cn1nc(Cc2ccccc2)c2ccccc2c1=O)Nc1ccccc1 | 66 µM | 95.4 µM | 36 µM | – |
| O=C(Cn1nc(Cc2ccccc2)c2ccccc2c1=O)Nc1ccc(F)cc1 | 27 µM | 98 µM | 30 µM | – |
| COc1ccc(NC(=O)Cn2nc(Cc3ccccc3)c3ccccc3c2=O)cc1 | 69 µM | > 100 µM | 62 µM | – |
| O=C(Cn1nc(Cc2ccccc2)c2ccccc2c1=O)Nc1ccc(Cl)cc1 | > 100 µM | 2.98 µM | 13 µM | Ratio IC50 (HT-29 [11]): 2.6 |

Further lines, with some results ahead:

| IC50 (HepG2 [1]) | IC50 (HT-29 [2]) | IC50 (MCF7) | SMILES | other results |
| --- | --- | --- | --- | --- |
| 1.2 µM | 42.8 µM | 89 µM | O=C(Cn1nc(Cc2ccccc2)c2ccccc2c1=O)Nc1ccccc1Cl | Ratio IC50 (HepG2 [3]): 2.9; Ratio (HepG2 [4]): 28; Ratio (HepG2 [5]): 2; Ratio (HepG2 [6]): 1.9; Ratio (HepG2 [7]): 9.5; Activity (HepG2 [8]): 34%; Activity (HepG2 [9]): 80.2%; Ratio (HepG2 [10]): 4 |
| 13.4 µM | 99 µM | 43 µM | O=C(Cn1nc(-c2ccccc2)c2ccccc2c1=O)Nc1ccccc1 | – |
| 3.5 µM | 41.2 µM | 58 µM | O=C(Cn1nc(-c2ccccc2)c2ccccc2c1=O)Nc1cccc(C(F)(F)F)c1 | Activity (HepG2 [4]): inactive; Activity (HepG2 [5]): inactive; Activity (HepG2 [6]): inactive; Ratio (HepG2 [7]): 2.1; Activity (HepG2 [8]): 9.6%; Activity (HepG2 [9]): 44%; Ratio (HepG2 [10]): 2.5 |
| > 100 µM | > 100 µM | 77 µM | COc1ccc(NC(=O)Cn2nc(-c3ccccc3)c3ccccc3c2=O)cc1 | – |
| 10.6 µM | 46.2 µM | 35 µM | O=C(Cn1nc(-c2ccccc2)c2ccccc2c1=O)Nc1ccc(F)cc1 | – |
| 33 µM | 88.6 µM | 30 µM | O=C(Cn1nc(-c2ccccc2)c2ccccc2c1=O)Nc1ccccc1Cl | – |
| 10.3 µM | 4.02 µM | 33 µM | O=C(Cn1nc(-c2ccccc2)c2ccccc2c1=O)Nc1ccc(Cl)cc1 | Ratio IC50 (HT-29 [11]): 1.9 |
| 3.29 µM | 3.05 µM | 74 µM | O=C(Cn1nc(-c2ccccc2)c2ccccc2c1=O)Nc1cccc(Cl)c1 | Ratio IC50 (HT-29 [11]): 2.5; Activity (HepG2 [4]): inactive; Activity (HepG2 [5]): inactive; Activity (HepG2 [6]): inactive; Ratio (HepG2 [7]): 2.4; Activity (HepG2 [8]): 22%; Activity (HepG2 [9]): 43.5%; Ratio (HepG2 [10]): 3; Ratio (HT-29 [13]): 5.6 |
